Assay results published in ChEMBL document CHEMBL1121884, “Piperazinylquinoxalines with central serotoninmimetic activity” (1981).
The source made the active and inactive calls. No cut-off for these calls is given here.

How the values were obtained:
[1] = biological target: Sodium-dependent serotonin transporter (Rattus norvegicus) (UniProt P31652); assay: (§1) Serotonin neuronal reuptake blocking activity was determined by the antagonism of the head twitch response induced by treatment of rats; assay type: functional; design: concentration or dose not given beside the values
How it was run: (§2)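 Female Sprague-Dawley rats (150-250 g) dosed ip with compound (1% methylcellulose vehicle, dose as base weight), then p-chloromethamphetamine 6.0 mg/kg ip 1 h later; head twitches observed 30 min after PCMA; scored as rats not twitching; usually six rats per dose; ED50 = dose antagonizing PCMA head twitch in 50% of animals, with 95% confidence limits.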

[2] = biological target: Sodium-dependent serotonin transporter (Rattus norvegicus) (UniProt P31652); assay: as §1; assay type: functional; design: concentration or dose not given beside the values; how it was run: as §2; remark: listed apart in the source
[3] = biological target: T1, Serotonin (5-HT) receptor (Rattus norvegicus) (UniProt P35563+P35365+P32305+P31388+Q9JJ16+P28564+P30994+Q62758+P08909+P14842+P30940+P35364+P19327+P28565); assay: (§3) Ability to elicit head twitches in rats (a serotonin mimetic response); assay type: functional; design: concentration or dose not given beside the values
How it was run: (§4)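 Female Sprague-Dawley rats (150-250 g), compound given ip in 1% methylcellulose vehicle, dose as base weight; quantal scoring of rats showing at least one head twitch during a 2-min observation beginning 30 min after dosing; usually six rats per dose level; vehicle controls run.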

[4] = biological target: T1, Serotonin (5-HT) receptor (Rattus norvegicus); assay: as §3; assay type: functional; design: concentration or dose not given beside the values; how it was run: as §4; remark: listed apart in the source
[5] = biological target: T1, Serotonin (5-HT) receptor (Rattus norvegicus); assay: as §3; assay type: functional; design: concentration or dose not given beside the values; how it was run: as §4; remark: listed apart in the source
[6] = biological target: Sodium-dependent serotonin transporter (Rattus norvegicus) (UniProt P31652); assay: Serotonin neuronal reuptake blocking activity was determined by the antagonism of the head twitch response induced in rats; assay type: functional; design: concentration or dose not given beside the values; how it was run: as §2
Rattus norvegicus [7] = assay: Ability to elicit head twitches in rats a response characteristic of a serotonin mimetic action in the central nervous system was measured after 2 mg/kg of ip administration; assay type: functional; settings: route intraperitoneal; how it was run: as §4
Rattus norvegicus [8] = assay: Ability to elicit head twitches in rats a response characteristic of a serotonin mimetic action in the central nervous system after 6 mg/kg of ip administration; assay type: functional; settings: route intraperitoneal; how it was run: as §4
Rattus norvegicus [9] = assay: Ability to elicit head twitches in rats a response characteristic of a serotonin mimetic action in the central nervous system was measured after 0.67 mg/kg of ip administration; assay type: functional; settings: route intraperitoneal; how it was run: as §4
Rattus norvegicus [10] = assay: Serotonin neuronal reuptake blocking activity was determined by the antagonism of the head twitch response induced by treatment of rats with p-chloromethamphetamine (PCMA) after 0.67 mg/kg of ip administration; assay type: functional; settings: route intraperitoneal; how it was run: as §2
Rattus norvegicus [11] = assay: Serotonin neuronal reuptake blocking activity was determined by the antagonism of the head twitch response induced in rats with p-chloromethamphetamine (PCMA) after 6 mg/kg of ip administration; assay type: functional; settings: route intraperitoneal; how it was run: as §2
Rattus norvegicus [12] = assay: Serotonin neuronal reuptake blocking activity was determined by the antagonism of the head twitch response induced by treatment of rats with p-chloromethamphetamine (PCMA) after 2 mg/kg of ip administration; assay type: functional; settings: route intraperitoneal; how it was run: as §2
Rattus norvegicus [13] = assay: Serotonin neuronal reuptake blocking activity was determined by the antagonism of the head twitch response induced by treatment of rats with p-chloromethamphetamine (PCMA) after 1 mg/kg of ip administration; assay type: functional; settings: route intraperitoneal; how it was run: as §2
Rattus norvegicus [14] = assay: Ability to elicit head twitches in rats a response characteristic of a serotonin mimetic action in the central nervous system was measured after 1.0 mg/kg of ip administration; assay type: functional; settings: route intraperitoneal; how it was run: as §4
Rattus norvegicus [15] = assay: Ability to elicit head twitches in rats a response characteristic of a serotonin mimetic action in the central nervous system after 9 mg/kg of ip administration; assay type: functional; settings: route intraperitoneal; how it was run: as §4
Rattus norvegicus [16] = assay: Serotonin neuronal reuptake blocking activity was determined by the antagonism of the head twitch response induced in rats with p-chloromethamphetamine (PCMA) after 9 mg/kg of ip administration; assay type: functional; settings: route intraperitoneal; how it was run: as §2
Rattus norvegicus [17] = assay: Ability to elicit head twitches in rats a response characteristic of a serotonin mimetic action in the central nervous system was measured after 3 mg/kg of ip administration; assay type: functional; settings: route intraperitoneal; how it was run: as §4
Rattus norvegicus [18] = assay: Serotonin neuronal reuptake blocking activity was determined by the antagonism of the head twitch response induced by treatment of rats with p-chloromethamphetamine (PCMA) after 3 mg/kg of ip administration; assay type: functional; settings: route intraperitoneal; how it was run: as §2
Rattus norvegicus [19] = assay: Serotonin neuronal reuptake blocking activity was determined by the antagonism of the head twitch response induced in rats with p-chloromethamphetamine (PCMA) after 40 mg/kg of ip administration; assay type: functional; settings: route intraperitoneal
How it was run: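 Female Sprague-Dawley rats (150-250 g) dosed ip with compound in 1% methylcellulose vehicle. p-Chloromethamphetamine 6.0 mg/kg ip was given 1 h later, and head movements were observed 30 min after that. Scored as number of rats not showing head twitches. Six rats per dose unless otherwise noted. Doses expressed as base weight.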

Rattus norvegicus [20] = assay: Ability to elicit head twitches in rats a response characteristic of a serotonin mimetic action in the central nervous system after 40 mg/kg of ip administration; Animals succumbed; assay type: functional, organism-based; design: dose 40 mg/kg; how it was run: as §4
Rattus norvegicus [21] = assay: Serotonin neuronal reuptake blocking activity was determined by the antagonism of the head twitch response induced by treatment of rats with p-chloromethamphetamine (PCMA) after 1.0 mg/kg of ip administration; assay type: functional; settings: route intraperitoneal; how it was run: as §2
Rattus norvegicus [22] = species: Rattus norvegicus; assay: ED50 value expresses the inhibition of serotonin reuptake in rat.; assay type: functional; how it was run: as §2
Rattus norvegicus [23] = assay: Ability to elicit head twitches in rats a response characteristic of a serotonin mimetic action in the central nervous system after 6.0 mg/kg of ip administration; assay type: functional; settings: route intraperitoneal; how it was run: as §4
Rattus norvegicus [24] = assay: Serotonin neuronal reuptake blocking activity was determined by the antagonism of the head twitch response induced in rats with p-chloromethamphetamine (PCMA) after 6.0 mg/kg of ip administration; assay type: functional; settings: route intraperitoneal; how it was run: as §2
Rattus norvegicus [25] = assay: Ability to elicit head twitches in rats a response characteristic of a serotonin mimetic action in the central nervous system was measured after 2.0 mg/kg of ip administration; assay type: functional; settings: route intraperitoneal; how it was run: as §4
Rattus norvegicus [26] = assay: Ability to elicit head twitches in rats a response characteristic of a serotonin mimetic action in the central nervous system was measured after 1 mg/kg of ip administration; assay type: functional; settings: route intraperitoneal; how it was run: as §4

Chain of Sodium-dependent serotonin transporter (Rattus norvegicus) (P31652 whole entry): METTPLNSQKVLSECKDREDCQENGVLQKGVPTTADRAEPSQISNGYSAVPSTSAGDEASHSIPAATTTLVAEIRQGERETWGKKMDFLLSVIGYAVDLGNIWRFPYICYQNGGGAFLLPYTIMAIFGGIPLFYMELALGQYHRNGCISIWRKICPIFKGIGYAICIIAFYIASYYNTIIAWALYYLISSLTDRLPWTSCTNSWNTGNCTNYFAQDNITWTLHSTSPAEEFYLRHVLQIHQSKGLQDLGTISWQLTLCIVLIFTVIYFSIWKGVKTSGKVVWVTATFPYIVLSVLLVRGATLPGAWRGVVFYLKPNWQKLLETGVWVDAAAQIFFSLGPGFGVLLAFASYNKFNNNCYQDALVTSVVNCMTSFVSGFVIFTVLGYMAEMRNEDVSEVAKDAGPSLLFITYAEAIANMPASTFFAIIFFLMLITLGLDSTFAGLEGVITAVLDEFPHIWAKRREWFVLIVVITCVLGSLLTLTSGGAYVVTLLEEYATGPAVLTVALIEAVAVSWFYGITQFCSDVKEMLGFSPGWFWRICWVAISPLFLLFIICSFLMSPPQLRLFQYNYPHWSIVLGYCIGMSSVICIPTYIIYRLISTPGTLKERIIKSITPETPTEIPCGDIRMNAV

Activity [5] | Structure (SMILES) | PCMA antagonism [1] | PCMA antagonism [2] | Activity [3] | Activity [4] | PCMA antagonism [6] | also measured
 | Fc1ccc2nc(N3CCNCC3)cnc2c1 | 2 | 2 |  |  | 4 | Activity (Rattus norvegicus [7]): 4; Activity (Rattus norvegicus [8]): 5; Activity (Rattus norvegicus [9]): 4
 | CS(=O)(=O)c1ccc2nc(N3CCNCC3)cnc2c1 |  |  |  |  |  | PCMA antagonism (Rattus norvegicus [10]): 2; PCMA antagonism (Rattus norvegicus [11]): 0; Activity (Rattus norvegicus [7]): 1; PCMA antagonism (Rattus norvegicus [12]): 0; Activity (Rattus norvegicus [8]): 2; Activity (Rattus norvegicus [9]): 0
 | Fc1cccc2nc(N3CCNCC3)cnc12 |  |  | 6 | 6 |  | 
 | CN1CCN(c2cnc3cc(Cl)ccc3n2)CC1.Cl |  |  |  |  |  | PCMA antagonism (Rattus norvegicus [13]): 2; Activity (Rattus norvegicus [14]): 0; Activity (Rattus norvegicus [15]): 1; PCMA antagonism (Rattus norvegicus [16]): 4; Activity (Rattus norvegicus [17]): 1; PCMA antagonism (Rattus norvegicus [18]): 2
0 | Cl.FC(F)(F)c1ccc2nc(N3CCNCC3)c(Sc3ccccc3)nc2c1 | 1 | 0 | 2 | 2 |  | PCMA antagonism (Rattus norvegicus [19]): 0
 | [O-][n+]1cc(N2CCNCC2)nc2ccccc21 |  |  | 6 | 6 |  | 
 | COc1ccc2nc(N3CCNCC3)cnc2c1 | 3 | 5 | 1 | 1 |  | Activity (Rattus norvegicus [20]): Active
 | Clc1ccc2ncc(N3CCNCC3)nc2c1 |  |  |  |  |  | Activity (Rattus norvegicus [14]): 0; PCMA antagonism (Rattus norvegicus [21]): 1; Activity (Rattus norvegicus [15]): 3; PCMA antagonism (Rattus norvegicus [16]): 5; Activity (Rattus norvegicus [17]): 1; PCMA antagonism (Rattus norvegicus [18]): 3
 | CN(C)CCCN1c2ccccc2CCc2ccc(Cl)cc21 [CLOMIPRAMINE] |  |  |  |  |  | ED50 (Rattus norvegicus [22]): 2 mg/kg
0 | Clc1ccc2nc(N3CCNCC3)c(Sc3ccccc3)nc2c1 | 1 | 2 | 1 | 1 | 1 | 
 | Cl.O=[N+]([O-])c1ccc2ncc(N3CCNCC3)nc2c1 |  |  |  |  |  | Activity (Rattus norvegicus [23]): 0; PCMA antagonism (Rattus norvegicus [10]): 2; PCMA antagonism (Rattus norvegicus [24]): 4; Activity (Rattus norvegicus [25]): 0; PCMA antagonism (Rattus norvegicus [12]): 5; Activity (Rattus norvegicus [9]): 1
3 | O=C1CN(c2cnc3ccccc3n2)CCN1 |  |  | 0 | 0 |  | 
4 | CN1CCN(c2nc3ccc(S(N)(=O)=O)cc3nc2Cl)CC1 | 2 | 2 | 1 | 3 | 2 | 
 | Cl.ON1CCN(c2cnc3ccccc3n2)CC1 |  |  |  |  |  | Activity (Rattus norvegicus [15]): 4; Activity (Rattus norvegicus [17]): 2; Activity (Rattus norvegicus [26]): 2

Structure (SMILES) | Activity [5] | PCMA antagonism [1] | PCMA antagonism [2] | Activity [3] | Activity [4] | PCMA antagonism [6] | also measured
O=[N+]([O-])c1ccc2nc(N3CCNCC3)cnc2c1 | 2 | 5 | 6 | 2 | 4 | 5 | 
Cl.Clc1ccc2nc(N3CCNCC3)cnc2c1 | 2 | 4 | 6 | 0 | 1 | 6 | ED50 (Rattus norvegicus [22]; Rattus norvegicus): 0.5 mg/kg
Oc1ccc2nc(N3CCNCC3)cnc2c1 | 1 |  | 0 | 0 | 0 | 2 | 
